Results as given in ChEMBL document CHEMBL2176934 (J Med Chem, 2012).
Calls of active or inactive are those of the source. The rule behind the calls is not given here.

Columns and labels:
Mus musculus = test: Antifibrosis activity in C57BL6/J mouse assessed as inhibition of LPA-stimulated histamine release at 100 mg/kg, po dosed 2 hrs prior to LPA-challenge by ELISA; assay type: functional, organism-based; set-up: dose 100 mg/kg
Summary of the method: (§1)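 Male C57BL6/J mice, 7–9 weeks old, given compound orally 2 h before intravenous LPA 100 μg/mouse (in 0.1% fatty acid-free BSA). Killed 3 min after LPA; EDTA plasma histamine measured by ELISA and plasma drug levels by LC/MS. n = 5–8 mice, mean ± SEM; one-way ANOVA with Dunnett's test versus LPA vehicle control.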

[1] = target: Voltage-gated inwardly rectifying potassium channel KCNH2 (Homo sapiens, UniProt Q12809); test: Inhibition of human ERG
[2] = Inhibition of Cytochrome P450; assay type: ADME
[3] = target: T1, Lysophosphatidic acid receptor 1 (Homo sapiens, UniProt Q92633); test: Antagonist activity at human recombinant LPA1 expressed in chem-1 cells assessed as inhibition of LPA-induced intracellular calcium mobilization at 30 uM incubated for 30 mins prior to LPA-challenge measured over 100 secs by FLIPR assay; assay type: functional, cell-based
Summary of the method: (§2)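 Calcium-optimized Chem-1 cells stably expressing human LPA1 or LPA3 (parental line with ionomycin as counterscreen), seeded 10,000/well the day before. Calcium-4 dye in HBSS/20 mM HEPES/2.5 mM probenecid loaded 30 min at 37 °C; compound added, 30 min at room temperature in the dark; LPA (18:1) 1 μM final. Peak fluorescence read over 100 s; IC50 from 10-concentration 4-parameter logistic fit, mean of at least three runs.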

[4] = target: T2, Lysophosphatidic acid receptor 3 (Homo sapiens, UniProt Q9UBY5); test: Antagonist activity at human recombinant LPA3 expressed in chem-1 cells assessed as inhibition of LPA-induced intracellular calcium mobilization incubated for 30 mins prior to LPA-challenge measured over 100 secs by FLIPR assay; assay type: functional, cell-based; summary of the method: as §2
T2 sequence (Q9UBY5 whole entry): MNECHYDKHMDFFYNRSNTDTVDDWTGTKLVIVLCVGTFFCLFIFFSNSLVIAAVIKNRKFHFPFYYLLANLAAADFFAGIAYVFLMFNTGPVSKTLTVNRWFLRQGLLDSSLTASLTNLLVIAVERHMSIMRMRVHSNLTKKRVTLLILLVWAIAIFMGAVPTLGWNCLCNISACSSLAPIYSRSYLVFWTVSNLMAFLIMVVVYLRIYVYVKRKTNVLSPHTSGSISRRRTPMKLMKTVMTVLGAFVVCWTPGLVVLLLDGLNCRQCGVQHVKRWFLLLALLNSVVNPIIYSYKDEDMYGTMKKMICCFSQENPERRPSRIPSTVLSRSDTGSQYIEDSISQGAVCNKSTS

[5] = target: T1, Lysophosphatidic acid receptor 1; test: Antagonist activity at LPA1 in human lung fibroblasts assessed as inhibition of LPA-induced contraction after 18 hrs by 3D collagen gel contraction assay; assay type: functional
Summary of the method: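 NHLFs (healthy nonsmoking donors, passages 5–9) at 2.5 × 10⁵ cells/well, mixed 1:4 with collagen lattice; gels polymerized 2 h at 37 °C, then basal medium with 0.1% FBS, 0.1% fatty acid-free BSA and vehicle or antagonist added. Gels detached, LPA (18:1) 15 μM added; after 18 h, contraction quantified by gel disc weight.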

[6] = Inhibition of LPA-induced proliferation of HLF at 10 uM incubated for 1 hr prior to LPA-challenge measured after 48 hrs by BrdU incorporation assay; assay type: functional; settings: Homo sapiens
Summary of the method: (§3)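 NHLFs (passages 5–9) seeded on collagen I at 5 × 10³ cells/well overnight in complete medium, then starved 24 h in basal medium with 0.1% FBS and 0.1% fatty acid-free BSA. Stimulated with LPA (18:1) 15 μM in the presence of antagonist; proliferation read as BrdU incorporation with a commercial kit.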

[7] = target: T3, Lysophosphatidic acid receptor 3 (Homo sapiens) (UniProt Q9UBY5); test: Antagonist activity at human recombinant LPA3 expressed in chem-1 cells assessed as inhibition of LPA-induced intracellular calcium mobilization at 30 uM incubated for 30 mins prior to LPA-challenge measured over 100 secs by FLIPR assay; assay type: functional, cell-based; summary of the method: as §2
T3 sequence (whole entry): T2 sequence (Q9UBY5 whole entry)

Plasma = test: Ratio of plasma concentration of AM095 to plasma concentration of compound in C57BL6/J mouse at 100 mg/kg, po dosed 2 hrs prior to LPA-challenge by LC/MS spectrometry; assay type: ADME, organism-based; set-up: dose 100 mg/kg, route oral; settings: in vivo; summary of the method: as §1
[8] = Inhibition of LPA-induced proliferation of HLF incubated for 1 hr prior to LPA-challenge measured after 48 hrs by BrdU incorporation assay; settings: Homo sapiens
[9] = Inhibition of LPA-induced proliferation of HLF at 1 uM incubated for 1 hr prior to LPA-challenge measured after 48 hrs by BrdU incorporation assay; assay type: functional; settings: Homo sapiens; summary of the method: as §3

T1 sequence (Q92633 whole entry): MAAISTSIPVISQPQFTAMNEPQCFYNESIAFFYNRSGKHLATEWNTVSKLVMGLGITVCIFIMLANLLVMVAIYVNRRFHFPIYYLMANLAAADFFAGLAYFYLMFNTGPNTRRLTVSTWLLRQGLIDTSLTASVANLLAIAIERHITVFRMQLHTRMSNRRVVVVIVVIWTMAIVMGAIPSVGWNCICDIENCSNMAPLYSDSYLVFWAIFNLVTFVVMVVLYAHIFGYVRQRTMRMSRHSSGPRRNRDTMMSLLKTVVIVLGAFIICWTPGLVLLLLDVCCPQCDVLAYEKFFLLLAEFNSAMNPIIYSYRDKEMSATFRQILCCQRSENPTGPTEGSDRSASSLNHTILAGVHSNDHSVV
Sequence of Voltage-gated inwardly rectifying potassium channel KCNH2 (Q12809 whole entry): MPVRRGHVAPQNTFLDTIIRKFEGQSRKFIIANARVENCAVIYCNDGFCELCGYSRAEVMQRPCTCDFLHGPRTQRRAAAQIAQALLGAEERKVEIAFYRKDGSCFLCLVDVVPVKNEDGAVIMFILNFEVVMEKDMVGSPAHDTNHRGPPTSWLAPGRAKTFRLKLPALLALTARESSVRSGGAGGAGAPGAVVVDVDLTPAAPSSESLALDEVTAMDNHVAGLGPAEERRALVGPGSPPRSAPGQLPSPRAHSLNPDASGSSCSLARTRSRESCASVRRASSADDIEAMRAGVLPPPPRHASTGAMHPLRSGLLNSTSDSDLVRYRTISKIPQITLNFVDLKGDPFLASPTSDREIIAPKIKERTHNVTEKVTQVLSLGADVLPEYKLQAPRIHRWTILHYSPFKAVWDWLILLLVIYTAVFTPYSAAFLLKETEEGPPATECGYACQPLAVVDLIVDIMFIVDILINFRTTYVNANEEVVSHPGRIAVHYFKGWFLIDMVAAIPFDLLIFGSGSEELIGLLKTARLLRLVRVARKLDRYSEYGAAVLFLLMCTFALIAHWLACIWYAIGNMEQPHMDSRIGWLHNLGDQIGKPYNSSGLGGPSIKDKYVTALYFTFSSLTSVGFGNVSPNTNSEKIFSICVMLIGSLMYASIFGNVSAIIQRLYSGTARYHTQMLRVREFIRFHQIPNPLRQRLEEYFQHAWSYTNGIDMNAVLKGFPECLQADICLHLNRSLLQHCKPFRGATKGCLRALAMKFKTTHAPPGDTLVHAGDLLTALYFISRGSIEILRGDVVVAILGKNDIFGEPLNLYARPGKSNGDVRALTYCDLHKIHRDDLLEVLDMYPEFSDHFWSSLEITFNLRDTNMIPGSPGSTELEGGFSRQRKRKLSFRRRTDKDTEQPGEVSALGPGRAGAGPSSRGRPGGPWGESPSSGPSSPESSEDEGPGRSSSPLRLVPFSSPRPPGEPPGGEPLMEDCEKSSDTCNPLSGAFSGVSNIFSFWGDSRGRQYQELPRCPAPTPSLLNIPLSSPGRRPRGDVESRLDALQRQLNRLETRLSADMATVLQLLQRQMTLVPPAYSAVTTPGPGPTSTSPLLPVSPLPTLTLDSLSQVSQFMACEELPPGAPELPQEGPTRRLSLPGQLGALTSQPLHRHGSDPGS

Compound	inhibition (Mus musculus)	inhibition (INH) [1]	inhibition (INH) [2]	inhibition [3] [%]	IC50 [4] [nM]	inhibition [5]	IC50 [8] [nM]	also measured
Cc1noc(-c2ccc(-c3ccc(CC(=O)O)cc3)cc2)c1NC(=O)O[C@H](C)c1ccccc1	Active	–	–	–	–	–	–	–
CC(OC(=O)Nc1c(-c2ccccc2)cnn1C)c1ccccc1Cl (racemic)	–	Not Active	Not Active	> 97	> 30000	–	–	–
CC(OC(=O)Nc1c(-c2ccc(F)cc2)cnn1C)c1ccccc1Cl (racemic)	–	Not Active	Not Active	> 97	> 30000	–	–	–
Cc1csc2c(N[C@@H](C)CN3CCN(S(=O)(=O)c4ccc(Cl)c(Cl)c4)CC3)ncnc12	–	–	–	–	–	inactive	–	inhibition at 10 µM [6]: < 50%
Cc1nnn(-c2ccc(-c3ccc(C4(C(=O)O)CC4)cc3)cc2)c1NC(=O)O[C@H](C)c1ccccc1	Active	Not Active	Not Active	–	–	Dose-dependent effect	4	inhibition [7]: 20%; Ratio (Plasma): > 65
C[C@@H](OC(=O)Nc1c(-c2ccccc2F)cnn1C)c1ccccc1Cl	–	Not Active	Not Active	> 97	–	–	810	inhibition at 1 µM [9]: > 50%
